# Reference: ChEMBL document CHEMBL3091283, “Selective cannabinoid receptor type 2 (CB2) agonists: optimization of a series of purines leading to the identification of a clinical candidate for the treatment of osteoarthritic pain” (J Med Chem, 2013)
# Key:
# [1] = AUC in Sprague-Dawley rat at 3 mg/kg, po; format: ADME, organism-based; set-up: dose 3 mg/kg, route oral; settings: plasma
# [2] = Cmax in Sprague-Dawley rat at 1 mg/kg, iv and 1 mg/kg, po; format: ADME, organism-based; settings: in vivo
# Summary of the method: (§1)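 Male Sprague-Dawley rats dosed 1 mg/kg iv and 1 mg/kg po. Clearance, volume of distribution, oral half-life, AUC, Cmax and bioavailability calculated from plasma levels.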
# [3] = Volume of distribution in Beagle dog at 1 mg/kg, iv and 3 mg/kg, po; format: ADME, organism-based, Canis lupus familiaris; settings: in vivo
# Summary of the method: (§2)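 Male beagle dogs given 1 mg/kg iv and 3 mg/kg po. Plasma PK parameters derived: clearance, volume of distribution, oral half-life, AUC, Cmax and oral bioavailability.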
# MDR1 [4] = assay: MDR1-mediated transport in MDCK cells assessed as permeability from basolateral to apical side at 5 uM; format: ADME, cell-based, Canis lupus familiaris; settings: dog, read-out: permeability
# Summary of the method: (§3)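 Transport measured across MDCK-MDR1 monolayers at 5 μM, with and without inhibitor. A→B and B→A fluxes recorded in cm/s × 10−6; efflux ratio taken as B→A over A→B.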
# MDR1 [5] = assay: MDR1-mediated transport in MDCK cells assessed as permeability from apical to basolateral side at 5 uM; format: ADME, cell-based, Canis lupus familiaris; settings: dog, read-out: permeability; summary of the method: as §3
# [6] = Cmax in Beagle dog at 1 mg/kg, iv and 3 mg/kg, po; format: ADME, organism-based, Canis lupus familiaris; settings: in vivo; summary of the method: as §2
# [7] = Oral bioavailability in Sprague-Dawley rat at 1 mg/kg; format: ADME, organism-based; settings: in vivo; summary of the method: as §1
# [8] = Aqueous solubility in simulated GI fluid at pH 6.8; format: physicochemical
# [9] = AUC in Sprague-Dawley rat at 1 mg/kg, iv and 1 mg/kg, po; format: ADME, organism-based; settings: plasma; summary of the method: as §1
# [10] = AUC in Beagle dog at 1 mg/kg, iv and 3 mg/kg, po; format: ADME, organism-based, Canis lupus familiaris; settings: plasma; summary of the method: as §2
# [11] = Volume of distribution in Sprague-Dawley rat at 1 mg/kg, iv; format: ADME, organism-based; set-up: dose 1 mg/kg, route intravenous; settings: in vivo
# Summary of the method: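 Male Sprague–Dawley rats were given 1 mg/kg iv. Clearance and volume of distribution were derived from plasma pharmacokinetics.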
# [12] = Oral bioavailability in Beagle dog at 3 mg/kg; format: ADME, organism-based, Canis lupus familiaris; settings: in vivo; summary of the method: as §2
# [13] = Lipophilicity, log P of the compound; format: physicochemical; settings: octanol/water
# [14] = Ratio of drug level in brain to plasma in rat; format: ADME; settings: read-out: BPR
compound,measurement,setting,value
COCCn1c(-c2ccccc2Cl)nc2c(N3CCN(CCF)CC3)nc(C)nc21.Cl,AUC,[1],< 50 ng·h/mL
Cc1nc(N2CCN(C)CC2)c2nc(-c3ccccc3Cl)n(CCS(C)(=O)=O)c2n1.Cl,Cmax,[2],76 ng/mL
same,Vd,[3],9.2 L/kg
same,Papp B→A at 5 µM,MDR1 [4],43 ×10⁻⁶ cm/s
same,Papp A→B at 5 µM,MDR1 [5],42 ×10⁻⁶ cm/s
same,Cmax,[6],62 ng/mL
same,bioavailability,[7],43%
same,solubility,[8],> 100 µM
same,AUC,[9],312 ng·h/mL
same,AUC,[10],286 ng·h/mL
same,Vd,[11],1.9 L/kg
same,bioavailability,[12],60%
Cc1nc(N2CCN(C)CC2)c2nc(-c3ccccc3Cl)n([C@@H]3CCOC3)c2n1,logP,[13],3.2
CCN1CCN(c2nc(C)nc3c2nc(-c2ccccc2Cl)n3CC2CCOCC2)CC1.Cl,logP,[13],3.4
same,bioavailability,[7],27%
same,Vd,[11],5 L/kg
Cc1nc(N2CCN(C)CC2)c2nc(-c3ccccc3Cl)n(C3CCOCC3)c2n1.Cl,Cmax,[2],60 ng/mL
same,Vd,[3],5.5 L/kg
same,logP,[13],3.1
same,Papp B→A at 5 µM,MDR1 [4],3.1 ×10⁻⁶ cm/s
same,Kp,[14],0.9
same,Papp A→B at 5 µM,MDR1 [5],3.1 ×10⁻⁶ cm/s
same,Cmax,[6],352 ng/mL
same,bioavailability,[7],67%
same,solubility,[8],> 100 µM
same,AUC,[9],265 ng·h/mL
same,AUC,[10],1940 ng·h/mL
same,Vd,[11],6 L/kg
same,bioavailability,[12],76%
CCN1CCN(c2nc(C)nc3c2nc(-c2ccccc2Cl)n3C)CC1.Cl,solubility,[8],> 100 µM
CCN1CCN(c2nc(C)nc3[nH]c(-c4ccccc4Cl)nc23)CC1,logP,[13],3.7
CCN1CCN(c2nc(C)nc3c2nc(-c2ccccc2Cl)n3CCOC)CC1.Cl,AUC,[1],< 50 ng·h/mL
